In paper PMC8320615 (Current Research in Toxicology, 2021):
Where two headings read alike, the source gives them in different places.

How the values were obtained:
[1] = MTT cytotoxicity on HK-2 cells in HK-2/HepaRG co-culture; format: cell-based; conditions: human; for IC50 at 24 h / IC50 at 48 h: HK-2 cells in co-culture with HepaRG cells (IdMOC plates)
Outline: (§1)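 HK-2 (RPMI-1640) and HepaRG (William's E plus Tox supplement), passages 10–15, seeded together in IdMOC plates and allowed 4 h at 37 °C, 5% CO2. Test compound at several concentrations, DMSO ≤0.5% final, for 24 h and 48 h; MTT read-out. Triptolide positive control: 10 μmol/L for HK-2, 25 μmol/L for HepaRG. IC50 by nonlinear regression; mean ± SD. 48 h IC50 under 100 μM scored toxic.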

[2] = MTT cytotoxicity on HepaRG cells in HK-2/HepaRG co-culture; format: cell-based; conditions: human; for IC50 at 24 h / IC50 at 48 h: HepaRG cells in co-culture with HK-2 cells (IdMOC plates)
Outline: as §1

HK-2 cells [3] = test: MTT cytotoxicity on HK-2 cells in HK-2/HepaRG co-culture; format: cell-based; conditions: co-culture; for IC50: MTT
Outline: as §1

HepaRG cells = test: MTT cytotoxicity on HepaRG cells in HK-2/HepaRG co-culture; format: cell-based; conditions: co-culture; for IC50: MTT; for effect on viability of HepaRG cells (in words): per Table 3
Outline: as §1

[4] = reported in the literature ref Wang et al., 2009; cited from earlier work
[5] = Outline: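 Liver call by software prediction over five injury markers (AlkPhos, GGT, LDH, SGOT, SGPT), positive when three are positive. Kidney call by a self-built QSAR classifier (accuracy 76.7%) giving positive/negative. In vitro, 48 h MTT IC50 under 100 μM in HK-2/HepaRG co-culture counted as toxic. Compounds flagged when either approach was positive.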
HK-2 cells [6] = test: MTT cytotoxicity on HK-2 cells in single culture; format: cell-based; conditions: Homo sapiens, HK-2, 24 h, read-out: IC50 HK-2 Single culture
Outline: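 HK-2 cells (passages 10–15) in RPMI-1640 with 10% FBS at 37 °C, 5% CO2, cultured alone and exposed 24 h to a range of test compound concentrations, DMSO ≤0.5% final; vehicle control 0.5% DMSO. Viability by MTT; IC50 from nonlinear regression.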

[7] = read-out: Renal cytotoxicity IC50 HK-2 24 h, 24 h
[8] = read-out: Renal cytotoxicity IC50 HK-2 48 h, 48 h
[9] = read-out: Hepatic cytotoxicity IC50 HepaRG 24 h, 24 h
[10] = read-out: Hepatic cytotoxicity IC50 HepaRG 48 h, 48 h

Molecule	IC50 at 24 h [1]	IC50 at 48 h [1]	IC50 at 24 h [2]	IC50 at 48 h [2]	IC50 (HK-2 cells [3]; [7])	IC50 (HK-2 cells [3]; [8])	IC50 (HepaRG cells; [9])	IC50 (HepaRG cells; [10])	also measured
COc1c(O)c(C)cc2c1C(=O)c1c(ccc(O)c1O)C2=O [No. 7, 1,2,7-trihydroxy-8-methoxy-6-methyl-9,10-anthraquinone]	> 500 µM	> 500 µM	> 500 µM	44.2 µM					
COc1cc2c(c(O)c1OC)C(=O)c1c(cc(C)c(O[C@@H]3O[C@H](CO)[C@@H](O)[C@H](O)[C@H]3O)c1OC)C2=O [No. 18, Gluco-obtusin]					255 µM	> 500 µM	178 µM	125 µM	
CC(C)[C@]12O[C@H]1[C@@H]1O[C@]13[C@]1(O[C@H]1C[C@H]1C4=C(CC[C@@]13C)C(=O)OC4)[C@@H]2O [Triptolide, reference compound]									viability at 10 μmol/L ([1]; HK-2 cells co-cultured with HepaRG cells in IdMOC plates): 43.6 ± 2.26%; viability at 25 μmol/L ([2]; HepaRG cells co-cultured with HK-2 cells in IdMOC plates): 50.5 ± 5.68%
Cc1cc(O)c2c(c1)C(=O)c1cccc(O)c1C2=O [No. 9, Chrysophanol]	> 500 µM	93.9 µM	> 500 µM	170 µM					
O=C1c2cccc(O)c2C(=O)c2c(O)cc(CO)cc21 [No. 10, Aloe-emodin]	> 500 µM	134 µM	> 500 µM	96.2 µM					nephrotoxicity in vivo (in words) [4]: nephrotoxic; effect on viability of HepaRG cells (in words) (HepaRG cells): decreased the viability of HepaRG cells
COc1c(O)cc2c(c1O)C(=O)c1c(cc(C)c(O)c1OC)C2=O [No. 5, Aurantio-obtusin]	> 500 µM	117 µM	333 µM	75.5 µM					effect on viability of HepaRG cells (in words) (HepaRG cells): decreased the viability of HepaRG cells
O=C1c2ccccc2C(=O)c2ccccc21 [No. 17, 9,10-Anthracenedione]	> 500 µM	138 µM	93.4 µM	84.4 µM					
Cc1cc2c(c(O)c1O)C(=O)c1c(O)cc(O)cc1C2=O [No. 13, Alaternin (quinone)]					> 500 µM	> 500 µM	> 500 µM	> 500 µM	
COc1c(O[C@@H]2O[C@H](CO)[C@@H](O)[C@H](O)[C@H]2O)c(C)cc2c1C(=O)c1c(O)cccc1C2=O [No. 16, Obtusifoline-2-O-β-D-glucoside]					270 µM	251 µM	108 µM	98.5 µM	
2-O-β-D-Glucoside-9-dehydroxyeurotinone [No. 22]					> 500 µM	> 500 µM	> 500 µM	> 500 µM	
COc1c(O)c(C)cc2c1C(=O)c1c(cc(O)c(O)c1O)C2=O [No. 6, 1,2,3,7-tetrahydroxy-8-methoxy-6-methyl-anthraquinone]	> 500 µM	283 µM	> 500 µM	209 µM					
Cc1cc(O)c2c(c1)C(=O)c1cc(O)cc(O)c1C2=O [No. 8, Emodin]	89 µM	122 µM	125 µM	31.9 µM					both hepatotoxicity and nephrotoxicity (in words) [5]: both hepatotoxicity and nephrotoxicity; IC50 (HK-2 cells [6]): 140 µM; effect on viability of HepaRG cells (in words) (HepaRG cells): decreased the viability of HepaRG cells
COc1c(O[C@@H]2O[C@H](CO)[C@@H](O)[C@H](O)[C@H]2O)cc2c(c1O)C(=O)c1c(cc(C)c(O)c1OC)C2=O [No. 20, Glucoaurantio-obtusin]					> 500 µM		154 µM		
9-Dehydroxyeurotinone (EDG) [No. 21]					380 µM	111 µM	448 µM	331 µM	
O=C(O)c1cc(O)c2c(c1)C(=O)c1cccc(O)c1C2=O [No. 11, Rhein]	229 µM	44.1 µM	307 µM	36.1 µM					effect on viability of HK-2 cells (in words) (HK-2 cells [3]; per Table 3): reduced the viability of HK-2 cells; both hepatotoxicity and nephrotoxicity (in words) [5]: both hepatotoxicity and nephrotoxicity; effect on viability of HepaRG cells (in words) (HepaRG cells): decreased the viability of HepaRG cells
COc1ccc2c(c1OC)C(=O)c1c(cc(C)c(O)c1OC)C2=O [No. 4, 1,7,8-methoxyl-2-hydroxyl-3-methyl-anthraquinone]					332 µM	37.5 µM	420 µM	192 µM	
O=C(O)c1cc(O)c2c(c1)C(=O)c1cccc(O[C@@H]3O[C@H](CO)[C@@H](O)[C@H](O)[C@H]3O)c1C2=O [No. 15, Rhein-8-O-β-D-glucoside]					> 500 µM	108 µM	> 500 µM	208 µM	
COc1cc2c(c(O)c1OC)C(=O)c1c(cc(C)c(O)c1OC)C2=O [No. 2, Obtusin]					50.5 µM	57.8 µM	298 µM	81.2 µM	both hepatotoxicity and nephrotoxicity (in words) [5]: both hepatotoxicity and nephrotoxicity
CC(=O)OC[C@H]1O[C@@H](Oc2cc(O)cc3cc4oc(C)cc(=O)c4c(O)c23)[C@H](O)[C@@H](O)[C@@H]1O [No. 24, Nor-rubrofusarin-6-O-β-D-(6’-O-acetyl)glucopyranoside]					> 500 µM	> 500 µM	> 500 µM	226 µM	
COc1c(O)c(C)cc2c1C(=O)c1c(O)cccc1C2=O [No. 3, Obtusifoline]	310 µM	389 µM	117 µM	35 µM					
CC(=O)c1c(C)cc2cc(O)cc(O[C@@H]3O[C@H](CO)[C@@H](O)[C@H](O)[C@H]3O)c2c1O [No. 25, 6-Hydroxymusizin-8-O-β-D-glucopyranoside]					> 500 µM	> 500 µM	> 500 µM	317 µM	
COc1cc(O)c2c(c1)C(=O)c1cc(C)cc(O)c1C2=O [No. 12, Physcion]	> 500 µM	196 µM	> 500 µM	73.6 µM					
COc1cc2c(c(OC)c1OC)C(=O)c1c(cc(C)c(O)c1OC)C2=O [No. 1, Chryso-obtusin]	53 µM	33.6 µM	71.9 µM	388 µM					
